Source: ChEMBL document CHEMBL1138272, “Synthesis, characterization, and receptor interaction profiles of enantiomeric bile acids” (J Med Chem, 2007)
The source made the active and inactive calls. The rule behind the calls is not given here.

Legend:
[1] = target: T1, G-protein coupled bile acid receptor 1 (Homo sapiens) (UniProt Q8TDU6); assay: Activation of TGR5 expressed in HEK293 cells assessed as elevation of cAMP production at 100 uM relative to control; type: functional, cell-based
T1 sequence (whole entry): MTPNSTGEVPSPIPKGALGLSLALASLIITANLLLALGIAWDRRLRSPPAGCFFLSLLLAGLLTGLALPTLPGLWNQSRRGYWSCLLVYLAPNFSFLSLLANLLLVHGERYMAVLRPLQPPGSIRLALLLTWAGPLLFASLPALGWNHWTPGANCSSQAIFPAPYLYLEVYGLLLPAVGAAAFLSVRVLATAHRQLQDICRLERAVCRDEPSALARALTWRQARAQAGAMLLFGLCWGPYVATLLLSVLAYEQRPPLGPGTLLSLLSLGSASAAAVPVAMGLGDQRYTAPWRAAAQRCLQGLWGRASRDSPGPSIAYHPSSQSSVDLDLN
Outline: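 HEK293 seeded 0.5 × 10^6 cells/well and transfected 24 h later with TGR5 vector or empty vector. After 2 days, cells were exposed 30 min at 37 °C in fresh medium with 0.2 mM IBMX. Intracellular cAMP was measured by kit after lysis and expressed over vehicle; N = 2.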

HepG2 [2] = assay: Decrease in CYP7A1 gene expression in human HepG2 cells at 25 uM after 18 hrs by RT-PCR; type: functional, cell-based
Outline: (§1)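 HepG2 cells seeded 3 × 10^5/well in M199 with 10% FBS and 25 mM HEPES; after 24 h, medium replaced with ligand-containing medium, 18 h. Total RNA isolated; real-time QPCR with SYBR green (12.5 ng cDNA, 150 nM primers); ΔΔCt method normalized to cyclophilin, fold change vs vehicle-treated cells; N = 3, mean ± SD.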

Caco-2 [3] = assay: Activation of IBABP gene expression in human Caco-2 cells at 25 uM after 6 days by RT-PCR; type: functional, cell-based
Outline: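 Caco-2 cells grown in high-glucose DMEM/15% heat-inactivated FBS, medium changed every 3 days; 23 days post-confluence treated with ligands in DMEM with 15% charcoal-stripped FBS for 6 days. SYBR green real-time QPCR, ΔΔCt normalized to cyclophilin, fold vs vehicle; N = 2.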

[4] = target: T2, Nuclear receptor subfamily 1 group I member 2 (Homo sapiens, UniProt O75469); assay: Activation of human PXR expressed in HEK293 cells at 20 uM by GAL4 activation assay relative to control; type: cell-based; conditions: hek293, 20 µM
T2 sequence (O75469 whole entry): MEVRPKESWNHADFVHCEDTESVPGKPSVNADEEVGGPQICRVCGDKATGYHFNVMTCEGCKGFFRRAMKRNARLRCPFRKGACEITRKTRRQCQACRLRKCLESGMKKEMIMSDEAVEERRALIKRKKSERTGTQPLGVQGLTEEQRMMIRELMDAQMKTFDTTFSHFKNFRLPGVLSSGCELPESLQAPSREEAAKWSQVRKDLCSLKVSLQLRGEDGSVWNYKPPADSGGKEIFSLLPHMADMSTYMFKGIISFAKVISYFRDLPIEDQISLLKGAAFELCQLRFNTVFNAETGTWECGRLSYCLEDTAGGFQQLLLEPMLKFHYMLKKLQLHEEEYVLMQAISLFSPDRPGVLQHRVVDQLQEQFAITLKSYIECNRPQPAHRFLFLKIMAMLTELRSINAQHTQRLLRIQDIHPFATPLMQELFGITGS
Outline: (§2)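 HEK293 cells in DMEM/10% super-stripped FBS, 4.0 × 10^4/well, calcium-phosphate transfected with UAS-luciferase (50 ng), GAL4-hFXR or GAL4-hPXR LBD fusion (15 ng), β-galactosidase (10 ng); ligands (5, 20, 50 µM) added 6-8 h later in delipidated medium, harvested 14-16 h later. Luciferase normalized to β-gal, fold over ethanol vehicle; triplicates.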

[5] = target: T2, Nuclear receptor subfamily 1 group I member 2; assay: Activation of human PXR expressed in HEK293 cells at 50 uM by GAL4 activation assay relative to control; type: cell-based; conditions: hek293, 50 µM; outline: as §2
Huh-7 [6] = assay: Activation of BSEP gene expression in human Huh7 cells at 20 uM after 18 hrs by RT-PCR; type: functional, cell-based
Outline: (§3)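 Huh7 cells seeded 2 × 10^5/well in high-glucose DMEM/10% FBS; next day ligands added in low-glucose DMEM with 5% charcoal-stripped FBS, 18 h. RNA harvested, SYBR green real-time QPCR, ΔΔCt normalized to cyclophilin, fold vs vehicle; N = 3, mean ± SD.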

HepG2 [7] = assay: Activation of BSEP gene expression in human HepG2 cells at 25 uM after 18 hrs by RT-PCR; type: functional, cell-based; outline: as §1
Huh-7 [8] = assay: Activation of SHP gene expression in human Huh7 cells at 20 uM after 18 hrs by RT-PCR; type: functional, cell-based; outline: as §3
HepG2 [9] = assay: Activation of SHP gene expression in human HepG2 cells at 25 uM after 18 hrs by RT-PCR; type: functional, cell-based; outline: as §1
[10] = target: T3, Bile acid receptor (Homo sapiens) (UniProt Q96RI1); assay: Activation of human FXR expressed in HEK293 cells by GAL4 activation assay; type: cell-based; outline: as §2
T3 sequence (whole entry): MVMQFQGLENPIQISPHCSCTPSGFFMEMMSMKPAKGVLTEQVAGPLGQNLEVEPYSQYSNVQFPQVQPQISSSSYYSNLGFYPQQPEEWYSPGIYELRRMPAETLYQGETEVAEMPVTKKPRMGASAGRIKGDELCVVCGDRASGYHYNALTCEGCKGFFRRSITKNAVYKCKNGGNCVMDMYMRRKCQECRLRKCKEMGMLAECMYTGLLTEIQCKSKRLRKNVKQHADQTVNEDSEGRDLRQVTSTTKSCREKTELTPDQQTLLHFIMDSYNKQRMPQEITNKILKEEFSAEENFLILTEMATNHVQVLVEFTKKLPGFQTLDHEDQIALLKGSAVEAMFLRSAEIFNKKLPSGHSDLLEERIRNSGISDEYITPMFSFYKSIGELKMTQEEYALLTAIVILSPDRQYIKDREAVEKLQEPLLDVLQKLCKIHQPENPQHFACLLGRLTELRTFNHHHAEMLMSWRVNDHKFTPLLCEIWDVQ

HepG2 [11] = assay: Activation of SHP gene expression in human HepG2 cells at 10 uM after 18 hrs by RT-PCR; type: functional, cell-based; outline: as §1
[12] = target: T3, Bile acid receptor (Homo sapiens); assay: Activation of human FXR at 50 uM by FXRE TK-luciferase reporter gene assay relative to control
Outline: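 HEK293 cells calcium-phosphate cotransfected with full-length hFXR and hRXRα (15 ng each) plus FXREx3-TK-luc reporter (three copies of mouse IBABP IR-1) and β-galactosidase; bile acids 50 µM added in delipidated medium 6-8 h later, harvested 14-16 h later; luciferase normalized to β-gal; N = 3.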

Huh-7 [13] = assay: Activation of BSEP gene expression in human Huh7 cells at 1 uM after 18 hrs by RT-PCR; type: functional, cell-based
Outline: (§4)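 Huh7 seeded 2 × 10^5 cells/well in high-glucose DMEM with 10% FBS. Next day, ligands were added in low-glucose DMEM with 5% charcoal-stripped FBS for 18 h. RNA was read by SYBR green real-time QPCR, ΔΔCt normalised to cyclophilin, and expressed as fold over vehicle; N = 3.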

HepG2 [14] = assay: Activation of BSEP gene expression in human HepG2 cells at 1 uM after 18 hrs by RT-PCR; type: functional, cell-based
Outline: (§5)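 HepG2 seeded 3 × 10^5 cells/well in M199 with 10% FBS, penicillin/streptomycin and 25 mM HEPES. After 24 h, medium was replaced with ligand-containing medium for 18 h. Total RNA was isolated and analysed by SYBR green real-time QPCR (12.5 ng cDNA, 150 nM primers). Values were derived by ΔΔCt against cyclophilin, as fold over vehicle; N = 3.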

Huh-7 [15] = assay: Activation of SHP gene expression in human Huh7 cells at 1 uM after 18 hrs by RT-PCR; type: functional, cell-based; outline: as §4
HepG2 [16] = assay: Decrease in CYP7A1 gene expression in human HepG2 cells at 1 uM after 18 hrs by RT-PCR; type: functional, cell-based; outline: as §5
Caco-2 [17] = assay: Activation of IBABP gene expression in human Caco-2 cells at 1 uM after 6 days by RT-PCR; type: functional, cell-based
Outline: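 Caco-2 grown in high-glucose DMEM with 15% heat-inactivated FBS, medium changed every 3 days. Treated 23 days postconfluence for 6 days in medium with 15% charcoal-stripped heat-inactivated FBS. RNA was read by SYBR green real-time QPCR, ΔΔCt normalised to cyclophilin, and expressed relative to vehicle; N = 2.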

C=C[C@@]1(C)CC(=O)[C@]2(O)[C@@]3(C)[C@@H](O)CCC(C)(C)[C@@H]3[C@H](O)[C@H](OC(C)=O)[C@@]2(C)O1
Fold change [1]: 16.5

C[C@H](CCC(=O)O)[C@H]1CC[C@H]2[C@@H]3[C@@H](O)C[C@@H]4C[C@H](O)CC[C@]4(C)[C@H]3CC[C@]12C
Activity (HepG2 [2]): Active | Activity (Caco-2 [3]): inactive

C[C@H](CCC(=O)O)[C@H]1CC[C@H]2[C@@H]3[C@H](O)C[C@@H]4C[C@H](O)CC[C@]4(C)[C@H]3CC[C@]12C [CHENODIOL]
Activity [4]: Active | Activity [5]: Active | Activity (Huh-7 [6]): Active | Activity (HepG2 [7]): Active | Activity (Huh-7 [8]): Active | Activity (HepG2 [9]): Active | Activity (HepG2 [2]): Active | Activity (Caco-2 [3]): Active

C[C@@H](CCC(=O)O)[C@@H]1CC[C@H]2[C@@H]3CC[C@H]4C[C@@H](O)CC[C@@]4(C)[C@H]3CC[C@]21C
Activity [10]: Dose-dependent effect | Activity [4]: Active | Activity [5]: Active | Activity (Huh-7 [6]): Active | Activity (Huh-7 [8]): Active | Activity (HepG2 [11]): Active | Activity (Caco-2 [3]): inactive

C[C@H](CCC(=O)O)[C@H]1CC[C@H]2[C@@H]3CC[C@@H]4C[C@H](O)CC[C@]4(C)[C@H]3CC[C@]12C [LITHOCHOLIC ACID]
Activity [10]: Dose-dependent effect | Activity [4]: Active | Activity [5]: Active | Activity [12]: Active | Activity (Huh-7 [6]): Active | Activity (Huh-7 [8]): Active | Activity (Caco-2 [3]): inactive

CC(C)c1onc(-c2c(Cl)cccc2Cl)c1COc1ccc(/C=C/c2cccc(C(=O)O)c2)c(Cl)c1
Activity (Huh-7 [13]): Active | Activity (HepG2 [14]): Active | Activity (Huh-7 [15]): Active | Activity (HepG2 [16]): Active | Activity (Caco-2 [17]): Active
